Results published in ChEMBL document CHEMBL4480427, “Further insights of selenium-containing analogues of WC-9 against Trypanosoma cruzi” (Bioorg Med Chem, 2019).
The source made the active and inactive calls. No cut-off for these calls is given here.

Key:
[1] = system: Trypanosoma cruzi; assay: Antitrypanosomal activity against tdTomato red expressing Trypanosoma cruzi CL amastigotes infected in gamma-irradiated African green monkey Vero cells after 72 hrs by fluorescence assay; assay type: functional; conditions: light or radiation study, read-out: ED50 (the source's name)
Outline: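 Gamma-irradiated (2,000 Rads) Vero cells, 3.4 × 10^4/well in RPMI with 10% FBS, held overnight at 35 °C, 7% CO2. Infected 5 h with 3.4 × 10^5 tdTomato CL trypomastigotes/well, then washed. Compounds were serially diluted 1.56–25 µM in quadruplicate, with benznidazole reference at 0.39–6.25 µM. Fluorescence read 72 h post-infection. ED50 by non-linear regression, mean ± S.D. of 3 biological replicates.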

[2] = Cytotoxicity against African green monkey Vero cells after 72 hrs by Alamar Blue assay; assay type: cell-based; conditions: chlorocebus sabaeus, read-out: ED50
Outline: (§1)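 Vero cells treated 72 h at 35 °C, 7% CO2, in quadruplicate wells, with untreated host-cell and DMSO toxicity controls. Alamar Blue was added at 10% of culture volume for 6 h at 35 °C, and absorbance read at 570 and 600 nm. Cytotoxicity was also scored by cell detachment under optical microscopy. Three biological replicates of 4 technical replicates each.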

[3] = system: Trypanosoma cruzi; assay: Antitrypanosomal activity against tdTomato red expressing Trypanosoma cruzi CL amastigotes infected in gamma-irradiated African green monkey Vero cells assessed as inhibition of parasite growth at 10 uM after 72 hrs by fluorescence assay relative to untreated control; assay type: functional; conditions: light or radiation study, read-out: GI
[4] = system: Trypanosoma cruzi; assay: Antitrypanosomal activity against tdTomato red expressing Trypanosoma cruzi CL amastigotes infected in gamma-irradiated African green monkey Vero cells assessed as inhibition of parasite growth at 6 uM after 72 hrs by fluorescence assay relative to untreated control; assay type: functional, organism-based
[5] = system: Vero; assay: Cytotoxicity against African green monkey Vero cells at 15 to 20 uM after 72 hrs by Alamar Blue assay; assay type: cell-based; conditions: chlorocebus sabaeus; outline: as §1
[6] = system: Trypanosoma cruzi; assay: Antitrypanosomal activity against tdTomato red expressing Trypanosoma cruzi CL amastigotes infected in gamma-irradiated African green monkey Vero cells assessed as inhibition of parasite growth at 1 uM after 72 hrs by fluorescence assay relative to untreated control; assay type: functional; conditions: light or radiation study, read-out: GI
[7] = system: Vero; assay: Cytotoxicity against African green monkey Vero cells at 20 uM after 72 hrs by Alamar Blue assay; assay type: cell-based; conditions: chlorocebus sabaeus; outline: as §1

With N#C[Se]CC1Cc2ccc(Oc3ccccc3)cc2O1 (racemic) the EC50 [1] was 93.9 nM and the CC50 at 72 h [2] was over 20 µM.
Work on FC(F)(F)SCCOc1ccc(Oc2ccccc2)cc1 yielded a CC50 at 72 h [2] of over 20 µM and an inhibition of growth at 10 µM [3] of 12%.
In the case of N#C[Se]CCOc1ccccc1Oc1ccccc1, the CC50 at 72 h [2] is reported as over 20 µM and the inhibition of growth at 10 µM [3] is reported as 33%.
For COc1ccc(OCC[Se]C#N)cc1, the “growth inhibition (GI)” value [4] was “inactive” and the Activity [5] was “Toxic”.
Work on FC(F)(F)SCCOc1cccc(Oc2ccccc2)c1 yielded an EC50 [1] of over 10000 nM and a CC50 at 72 h [2] of over 20 µM.
Work on FC(F)(F)[Se]CCOc1ccc(Oc2ccccc2)cc1 yielded an EC50 [1] of over 1000 nM, a CC50 at 72 h [2] of over 20 µM and an inhibition of growth at 1 µM [6] of 6.7%.
For O=C(Cn1ccnc1[N+](=O)[O-])NCc1ccccc1 [BENZNIDAZOLE], the CC50 at 72 h [2] was over 10 µM.
N#CSCCOc1ccccc1Oc1ccccc1 gave a CC50 at 72 h [2] of over 20 µM and an inhibition of growth at 10 µM [3] of 33%.
With N#C[Se]CCOc1ccccc1 the Activity [7] was “Toxic”.
For FC(F)(F)[Se]CCOc1cccc(Oc2ccccc2)c1, the CC50 at 72 h [2] was over 20 µM and the inhibition of growth at 1 µM [6] was 30.9%.
Compound N#CCCOc1ccc(Oc2ccccc2)cc1 has a CC50 at 72 h [2] of over 20 µM.
N#CCCCOc1ccc(Oc2ccccc2)cc1 showed a CC50 at 72 h [2] of over 20 µM.
For N#C[Se]CCOc1ccc([N+](=O)[O-])cc1, the Activity [5] was “Toxic”.
